Source: PubChem BioAssay
Only some compounds are listed: those with a hit (about 0.73% of all), similar ones and a draw of the others.
TNAP act hi DEA – activators of human TNAP at high phosphate acceptor concentration | 200,000 tested, under 10 active | activation factor at 20 µM | purified TNAP, CDP-star luminescence, 1 M DEA, 30 min; active compounds read high; 0 = EDTA background, 1 = DMSO-only activity;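 active = activation factor at least 2 at 20 µM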
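system = human TNAP | amount = enzyme diluted 1/800 final | reagent = 100 µM CDP-star substrate | signal = luminescent substrate turnover signal | dosing = one dose, 20 µM | benchmarks = EDTA negative control, DMSO positive control | measure = activation factor | timing = 30 min reaction, room temperature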
Arbovirus inh – antivirals against arbovirus infection | arbovirus infection cell-based antiviral screen | AID 1251 | inhibition, % at 10 µM | actives 0.37% (n = 200,000); in the data active = inhibition above about 30%
PKD1 inh – PKD1 (human) kinase inhibition; Q15139; PKD1 kinase fluorescence polarization assay; inhibition, % (no concentration beside the values); actives 0.056% (n = 200,000); in the data active = inhibition above about 50%
TNAP inh noacc – blocks human TNAP activity with no phosphate acceptor present. purified TNAP, CDP-star luminescence, 30 min. P05186. actives 0.26% (n = 200,000). inhibition, % at 20 µM;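 active = tissue-nonspecific alkaline phosphatase inhibition above about 50% at 20 µM in the single-dose screen, limit read from the data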;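 note: 0% = DMSO negative control and 100% = EDTA positive control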
TNAP inh hiacc – TNAP (human) inhibition, high acceptor | purified TNAP, CDP-star luminescence, 1 M DEA | inhibition, % at 20 µM | actives 0.03% (n = 200,000) | AID 1135;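 active = over 50% inhibition of tissue-nonspecific alkaline phosphatase at 20 µM in the single-dose screen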;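 note: plate controls were DMSO wells for no effect and EDTA-quenched wells as full inhibition for full effect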
Active calls of the source: *.

`COc1ccc(-n2cccc2/C=C2\C(=N)N3N=C(C(C)C)SC3=NC2=O)cc1` gave TNAP act hi DEA 1, Arbovirus inh 30*, PKD1 inh -6, TNAP inh noacc -4 and TNAP inh hiacc -2.
`O=C(NCc1cccnc1)c1nn2cccnc2c1Cl` gave TNAP act hi DEA 1.1, Arbovirus inh 1, PKD1 inh -9, TNAP inh noacc -6 and TNAP inh hiacc -7.
Screening O=C(Cc1ccc(Br)cc1)Nc1ccccc1Cl returned TNAP act hi DEA 1, Arbovirus inh -7, PKD1 inh 8, TNAP inh noacc -8 and TNAP inh hiacc -4.
`CN(C)c1ccc(/C=C/c2ccc3c4ccccc4ccc3[n+]2-c2ccccc2)cc1` gave TNAP act hi DEA 0.3, Arbovirus inh -33, PKD1 inh 1, TNAP inh noacc 74* and TNAP inh hiacc 69*.
For O=C(CC(Sc1n[nH]c(-c2ccccc2)n1)c1ccccc1)NCc1ccccc1 (stereo unspecified) the results were TNAP act hi DEA 1, Arbovirus inh -4, PKD1 inh 8, TNAP inh noacc 35 and TNAP inh hiacc -4.
`O=C(CSc1nccc(=O)[nH]1)N1CCN(c2ccccc2)CC1` gave TNAP act hi DEA 1, Arbovirus inh 5, PKD1 inh -3, TNAP inh noacc -13 and TNAP inh hiacc -3.
For CC(C)Cn1c2c(c(O)c(C(=O)Nc3nccs3)c1=O)CCCC2 the results were TNAP act hi DEA 1, Arbovirus inh 37*, PKD1 inh -1, TNAP inh noacc -4 and TNAP inh hiacc -4.
Screening CCSc1nnc(NS(=O)(=O)c2ccc(OC)cc2)s1 returned TNAP act hi DEA 1, Arbovirus inh -3, PKD1 inh -5, TNAP inh noacc 0 and TNAP inh hiacc -2.
For CCCNc1nc2c(c(=O)n(C)c(=O)n2C)n1CCc1ccccc1 the results were TNAP act hi DEA 1.1, Arbovirus inh 6, PKD1 inh 0, TNAP inh noacc -9 and TNAP inh hiacc -6.
Nc1nc(SCC(=O)N2CCc3ccccc32)[nH]c(=O)c1-c1ccccc1 was read as TNAP act hi DEA 1.1, Arbovirus inh 7, PKD1 inh -5, TNAP inh noacc 66* and TNAP inh hiacc -9.
`COC(=O)c1ccc(COc2ccccc2/C=C(\C#N)C(=O)Nc2c(C)cccc2C)cc1` gave TNAP act hi DEA 1, Arbovirus inh 8, PKD1 inh 10, TNAP inh noacc -6 and TNAP inh hiacc -1.
`CC(C)(C)OC(=O)N1CCC(c2cc(=O)n3[nH]cc(C(=O)NC4CCCC4)c3n2)CC1` gave TNAP act hi DEA 1, Arbovirus inh 6, PKD1 inh -1, TNAP inh noacc -13 and TNAP inh hiacc -4.
For COc1ccc(C2C=C(c3ccc(Cl)cc3)Nc3nc(NC(C)=O)nn32)cc1 (stereo unspecified) the results were TNAP act hi DEA 1.1, Arbovirus inh 9, PKD1 inh -3, TNAP inh noacc -10 and TNAP inh hiacc -5.
Cn1nc(-c2ccc(N3CCN(CCO)CC3)c([N+](=O)[O-])c2)c2ccccc2c1=O was read as TNAP act hi DEA 1, Arbovirus inh -19, PKD1 inh -1, TNAP inh noacc -3 and TNAP inh hiacc -4.
`Cc1ccc(S(=O)(=O)c2ccc(Cl)cc2)cc1S(=O)(=O)N(C)CC(=O)O` gave TNAP act hi DEA 1.1, Arbovirus inh 2, PKD1 inh -6, TNAP inh noacc -8 and TNAP inh hiacc -7.
Oc1ccc(N=Nc2n[nH]c(-c3ccc(Cl)cc3)n2)cc1 was read as TNAP act hi DEA 0.7, Arbovirus inh -15, PKD1 inh -1, TNAP inh noacc 69* and TNAP inh hiacc 26.
For COc1ccc(-c2[nH]ncc2CN(CCO)Cc2cccs2)c(F)c1 the results were TNAP act hi DEA 1.1, Arbovirus inh 5, PKD1 inh 13, TNAP inh noacc 69* and TNAP inh hiacc -6.
`CSC1=NC(C(Cl)(Cl)Cl)N=C(c2ccc(C)cc2)N1` (stereo unspecified) gave TNAP act hi DEA 1, Arbovirus inh -2, PKD1 inh 8, TNAP inh noacc -6 and TNAP inh hiacc 0.
COc1ccc(Cl)cc1C(=O)NNC(=O)CSc1nnnn1C was read as TNAP act hi DEA 1, Arbovirus inh 19, PKD1 inh -4, TNAP inh noacc -17 and TNAP inh hiacc 2.
For COc1ccc(-c2[nH]ncc2CN2CCC(C(=O)N3CCOCC3)CC2)c(F)c1 the results were TNAP act hi DEA 1, Arbovirus inh 6, PKD1 inh -1, TNAP inh noacc 68* and TNAP inh hiacc 1.
`Oc1ccccc1Nc1nc(NCC2CCCO2)c2ccccc2n1` (stereo unspecified) gave TNAP act hi DEA 1, Arbovirus inh -1, PKD1 inh -5, TNAP inh noacc -10 and TNAP inh hiacc -2.
Screening Cc1cc([N+](=O)[O-])ccc1NC(=O)c1cncc(Br)c1 returned TNAP act hi DEA 1, Arbovirus inh 3, PKD1 inh -4, TNAP inh noacc -14 and TNAP inh hiacc -1.
Screening Cc1ccc(S(=O)(=O)N2CCN(c3ccnc4cc(Cl)ccc34)CC2)cc1C returned TNAP act hi DEA 1, Arbovirus inh 30*, PKD1 inh -3, TNAP inh noacc -8 and TNAP inh hiacc 1.
CCc1nn2c(N)c(/C=C3\C=Nc4ccccc43)c(=O)nc2s1 was read as TNAP act hi DEA 1, Arbovirus inh 31*, PKD1 inh -5, TNAP inh noacc 11 and TNAP inh hiacc 0.
Screening Cc1ccc(SCCNC(=S)Nc2ccccc2)cc1 returned TNAP act hi DEA 1, Arbovirus inh -26, PKD1 inh 2, TNAP inh noacc -3 and TNAP inh hiacc 4.
Screening CCCc1ccc(OC(=O)c2ccc(O)cc2Cl)cc1 returned TNAP act hi DEA 1, Arbovirus inh 16, PKD1 inh -7, TNAP inh noacc -8 and TNAP inh hiacc 0.
Screening CCc1ccc(C2=CC(c3cc(Br)ccc3F)n3ncnc3N2)cc1 (stereo unspecified) returned TNAP act hi DEA 1, Arbovirus inh 62*, PKD1 inh 2, TNAP inh noacc 3 and TNAP inh hiacc 3.
COc1ccccc1NC(=O)CN1CCC(n2c(C)nc3cc(F)ccc32)CC1 was read as TNAP act hi DEA 1, Arbovirus inh 33*, PKD1 inh -12, TNAP inh noacc -4 and TNAP inh hiacc -1.
`CCOc1ccc(NC(=O)Nc2cc(-c3ccccc3)sc2C(=O)OC)cc1` gave TNAP act hi DEA 1, Arbovirus inh 34*, PKD1 inh -5, TNAP inh noacc 10 and TNAP inh hiacc 1.
Screening Cc1ccc(-c2nc(SCC(=O)NCC3CCCO3)c(-c3ccccc3)[nH]2)cc1 (stereo unspecified) returned TNAP act hi DEA 1, Arbovirus inh -8, PKD1 inh -12, TNAP inh noacc -6 and TNAP inh hiacc 2.
`CC(C)(C)NC(=O)NC(=O)COC(=O)Cc1coc2ccc3ccccc3c12` gave TNAP act hi DEA 1, Arbovirus inh 9, PKD1 inh -1, TNAP inh noacc -7 and TNAP inh hiacc 0.
For O=C(CN1CCN(Cc2ccc(Cl)cc2)CC1)N/N=C/c1c[nH]c2ccccc12 the results were TNAP act hi DEA 1, Arbovirus inh 2, PKD1 inh -5, TNAP inh noacc -4 and TNAP inh hiacc -4.
